# Laboratory results as given in PubChem BioAssay AID602316 (Southern Research Specialized Biocontainment Screening …, 2012).
# Activity calls are given as the source filed them.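 The calls were made as follows: active = inhibition of at least 30% at any tested concentration; inactive = the rest.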
# Biological target: M18 aspartyl aminopeptidase (Plasmodium falciparum 3D7)
# Test: PfM18AAP enzyme inhibition, dose response, selectivity assay for PfM17LAP inhibitor project, biochemical, QFRET, H-Glu-NHMec substrate, set 3 (AID 602316)
# Conditions: recombinant PfM18AAP, H-Glu-NHMec fluorogenic cleavage
# Outline: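 incubation = 90 min reaction, room temperature | material = recombinant PFM18AAP enzyme | compound dosing = 10-point twofold series, 100 to 0.2 µM, 2% DMSO | reagent = H-Glu-NHMec substrate, 0.1 mM | controls = no-enzyme background wells | measure = % inhibition and fitted IC50 | replication = each dose tested in triplicate | detection = NHMec fluorescence at 370/460 nm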
row,Structure (SMILES),IC50 [µM]
1,CCCCOc1cccc(CC(=O)NO)c1,29.1
2,CCCOc1ccc(CC(=O)NO)cc1,26.1
3,CCC(C)Oc1ccc(CC(=O)NO)cc1 (stereo not drawn),27.7
4,CCCCOc1ccc(C(C)C(=O)NO)cc1 (stereo not drawn),21.7

# Same assay, conditions: recombinant PfM18AAP, H-Glu-NHMec fluorogenic cleavage; at 100 µM (top of the series)
row,Structure (SMILES),inhibition
1,CCCCOc1ccc(C(C)C(=O)O)cc1 (stereo not drawn),inactive
2,CCCCOc1ccc(CN(O)C(=O)c2ccccc2)cc1,inactive
3,CCCCOc1cccc(CC(=O)OC)c1,inactive
4,CN(C)CCOc1ccc(CC(=O)O)cc1,inactive
5,CCCCOc1ccc(C(C)C(=O)OC)cc1 (stereo not drawn),inactive
6,CCCCOc1ccc(C(C)(C)C(=O)NO)cc1,inactive
7,CCCCOc1ccc(CN(O)C(C)=O)cc1,inactive
8,CCCCOc1ccc(C(C)(C)C(=O)O)cc1,inactive
9,CCCOc1ccc(CC(=O)O)cc1,inactive
